Laboratory results: ChEMBL document CHEMBL1142768, “2-(2-Furanyl)-7-phenyl[1,2,4]triazolo[1,5-c]pyrimidin-5-amine analogs as adenosine A2A antagonists: the successful reduction of hERG activity. Part 2” (Bioorg Med Chem Lett, 2005)

Columns and labels:
hERG (KCNH2) = hERG (KCNH2) (Homo sapiens, UniProt Q12809); assay: Percent inhibition of hERG by rubidium efflux FLIPR assay at concentration of 5 ug/mL; assay type: toxicity
[1] = Inhibitory constant against Adenosine A2A receptor using [3H]SCH-58261 as radio ligand; parameters: species or system Homo sapiens
Outline: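 Radioligand binding at the adenosine A2A receptor, run in duplicate; Ki reported as the mean of the duplicates.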

Rattus norvegicus [2] = assay: Percent reduction of cataleptic effect in rat upon dosing at 3 mg/kg; 13/13; assay type: functional; parameters: scale not given: the % may be the effect or the level left
Rattus norvegicus [3] = assay: Percent reduction of cataleptic effect in rat upon dosing at 3 mg/kg; 28/0; assay type: functional; parameters: scale not given: the % may be the effect or the level left
Rattus norvegicus [4] = assay: Percent reduction of cataleptic effect in rat upon dosing at 3 mg/kg; 55/40; assay type: functional; parameters: scale not given: the % may be the effect or the level left
Rattus norvegicus [5] = assay: Percent reduction of cataleptic effect in rat upon dosing at 3 mg/kg; 19/46; assay type: functional; parameters: scale not given: the % may be the effect or the level left
Rattus norvegicus [6] = assay: Percent reduction of cataleptic effect in rat upon dosing at 3 mg/kg; 23/32; assay type: functional; parameters: scale not given: the % may be the effect or the level left
Rattus norvegicus [7] = assay: Percent reduction of cataleptic effect in rat upon dosing at 3 mg/kg; 0/23; assay type: functional; parameters: scale not given: the % may be the effect or the level left
Rattus norvegicus [8] = assay: Percent reduction of cataleptic effect in rat upon dosing at 3 mg/kg; 23/47; assay type: functional; parameters: scale not given: the % may be the effect or the level left
Rattus norvegicus [9] = assay: Percent reduction of cataleptic effect in rat upon dosing at 3 mg/kg; 45/20; assay type: functional; parameters: scale not given: the % may be the effect or the level left
Rattus norvegicus [10] = assay: Percent reduction of cataleptic effect in rat upon dosing at 3 mg/kg; 36/59; assay type: functional; parameters: scale not given: the % may be the effect or the level left
Rattus norvegicus [11] = assay: Percent reduction of cataleptic effect in rat upon dosing at 3 mg/kg; 34/43; assay type: functional; parameters: scale not given: the % may be the effect or the level left
Rattus norvegicus [12] = assay: Percent reduction of cataleptic effect in rat upon dosing at 3 mg/kg; 10/12; assay type: functional; parameters: scale not given: the % may be the effect or the level left

Chain of hERG (KCNH2) (Q12809 whole entry): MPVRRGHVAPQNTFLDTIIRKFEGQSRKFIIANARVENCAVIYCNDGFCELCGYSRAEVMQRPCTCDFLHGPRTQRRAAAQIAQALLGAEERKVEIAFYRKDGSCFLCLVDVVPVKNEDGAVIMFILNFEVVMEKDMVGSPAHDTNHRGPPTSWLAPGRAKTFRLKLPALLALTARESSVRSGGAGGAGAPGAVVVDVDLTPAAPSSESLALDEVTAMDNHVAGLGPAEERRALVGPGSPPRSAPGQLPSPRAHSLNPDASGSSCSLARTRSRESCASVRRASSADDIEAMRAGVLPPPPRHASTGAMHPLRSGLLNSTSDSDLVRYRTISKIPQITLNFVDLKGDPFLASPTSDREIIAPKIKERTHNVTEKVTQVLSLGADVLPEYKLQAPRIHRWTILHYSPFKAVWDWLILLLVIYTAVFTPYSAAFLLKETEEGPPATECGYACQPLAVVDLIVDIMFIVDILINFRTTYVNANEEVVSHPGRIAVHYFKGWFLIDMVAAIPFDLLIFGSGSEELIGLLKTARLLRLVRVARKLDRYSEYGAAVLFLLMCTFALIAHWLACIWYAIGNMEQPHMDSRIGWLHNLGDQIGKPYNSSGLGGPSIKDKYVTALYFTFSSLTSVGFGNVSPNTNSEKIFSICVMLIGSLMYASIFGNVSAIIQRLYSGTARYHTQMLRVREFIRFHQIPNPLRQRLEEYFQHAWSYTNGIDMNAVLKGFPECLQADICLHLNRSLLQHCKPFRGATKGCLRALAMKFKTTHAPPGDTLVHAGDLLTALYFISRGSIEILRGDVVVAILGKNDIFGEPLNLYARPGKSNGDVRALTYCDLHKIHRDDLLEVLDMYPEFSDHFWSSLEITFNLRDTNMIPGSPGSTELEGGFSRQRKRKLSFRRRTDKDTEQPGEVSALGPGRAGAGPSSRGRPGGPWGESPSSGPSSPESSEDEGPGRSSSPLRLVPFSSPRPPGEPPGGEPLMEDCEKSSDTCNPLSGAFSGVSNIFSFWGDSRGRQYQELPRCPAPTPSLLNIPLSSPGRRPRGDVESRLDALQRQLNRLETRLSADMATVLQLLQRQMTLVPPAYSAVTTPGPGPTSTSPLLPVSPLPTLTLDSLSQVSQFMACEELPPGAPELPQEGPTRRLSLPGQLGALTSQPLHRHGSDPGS

SMILES	inhibition at 5 ug/mL (hERG (KCNH2))	Ki [1]	also measured
Nc1nc(-c2cccc(CO)c2)cc2nc(-c3ccco3)nn12	15%	–	–
COCCOc1ccc(N2CCN(Cc3cccc(-c4cc5nc(-c6ccco6)nn5c(N)n4)c3)CC2)cc1	81%	–	–
CC(C)S(=O)(=O)N1CCN(c2cccc(-c3cc4nc(-c5ccco5)nn4c(N)n3)c2)CC1	10%	0.5 nM	Activity (Rattus norvegicus [2]): 13%
CC1CN(CC(=O)N2CCN(c3cccc(-c4cc5nc(-c6ccco6)nn5c(N)n4)c3)CC2)CCO1 (stereo not drawn)	-3% (not active)	0.8 nM	Activity (Rattus norvegicus [3]): 28%
COCCOc1ccc(N2CCN(c3cccc(-c4cc5nc(-c6ccco6)nn5c(N)n4)c3)CC2)cc1	-4% (not active)	1 nM	Activity (Rattus norvegicus [4]): 55%
COCCOc1cccc(N2CCN(c3cccc(-c4cc5nc(-c6ccco6)nn5c(N)n4)c3)CC2)c1	3%	2.3 nM	Activity (Rattus norvegicus [5]): 46%
Nc1nc(-c2cccc(N3CCN(CCN4CCOCC4)CC3)c2)cc2nc(-c3ccco3)nn12	13%	1.3 nM	Activity (Rattus norvegicus [6]): 32%
CC(C)OC(=O)N1CCN(c2cccc(-c3cc4nc(-c5ccco5)nn4c(N)n3)c2)CC1	8%	1 nM	Activity (Rattus norvegicus [7]): 23%
Nc1nc(-c2cccc(N3CCN(C(=O)CN4CCOCC4)CC3)c2)cc2nc(-c3ccco3)nn12	5%	0.5 nM	Activity (Rattus norvegicus [8]): 47%
Nc1nc(-c2cccc(N3CCC(=O)CC3)c2)cc2nc(-c3ccco3)nn12	–	1.3 nM	–
COCCOc1cccc(N2CCN(Cc3cccc(-c4cc5nc(-c6ccco6)nn5c(N)n4)c3)CC2)c1	68%	–	–
Nc1nc(-c2cccc(N3CCC4(CC3)OCCO4)c2)cc2nc(-c3ccco3)nn12	8%	0.4 nM	Activity (Rattus norvegicus [9]): 45%
Nc1nc(-c2cccc(N3CCC(N4CCOCC4)CC3)c2)cc2nc(-c3ccco3)nn12	1%	0.8 nM	Activity (Rattus norvegicus [10]): 59%
Nc1nc(-c2cccc(N3CCNCC3)c2)cc2nc(-c3ccco3)nn12	–	5.7 nM	–
CCCCOC(=O)N1CCN(c2cccc(-c3cc4nc(-c5ccco5)nn4c(N)n3)c2)CC1	-3% (not active)	0.5 nM	Activity (Rattus norvegicus [11]): 43%
CC(C)(C)CNC1CCN(c2cccc(-c3cc4nc(-c5ccco5)nn4c(N)n3)c2)CC1	9%	18 nM	Activity (Rattus norvegicus [12]): 12%
